CSN inh – inhibitors of human CSN-mediated cullin deneddylation; Q92905; Purified CSN, SCF-Nedd8-OG deneddylation, fluorescence polarization; inhibition, % at 12.5 µM; actives 0.38% (n = 360,000); AID 651999;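 active = pattern-corrected inhibition above about 35%, with an unprinted fluorescence ratio check between 0.5 and 1.5, limit read from the data, passing the limit was not always enough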;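 also: 0% = enzyme with substrate and 100% = substrate without enzyme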
Target sequence (Q92905 whole entry, looked up, one chain of several): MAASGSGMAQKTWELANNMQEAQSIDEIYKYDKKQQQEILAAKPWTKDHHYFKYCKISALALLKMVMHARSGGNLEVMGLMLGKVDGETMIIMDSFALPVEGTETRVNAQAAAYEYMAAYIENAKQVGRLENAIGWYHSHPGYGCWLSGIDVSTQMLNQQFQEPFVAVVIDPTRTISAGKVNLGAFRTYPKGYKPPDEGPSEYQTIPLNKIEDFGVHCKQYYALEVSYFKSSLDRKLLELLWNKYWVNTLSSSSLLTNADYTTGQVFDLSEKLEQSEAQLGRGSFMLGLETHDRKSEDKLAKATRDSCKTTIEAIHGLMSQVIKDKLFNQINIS
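assay system = purified human Csn5 enzyme expressed in HEK293T cells | amount = 0.24 nM enzyme | buffer or medium = Tris/NaCl/DTT buffer, pH 7.5 | reagent = 10 nM SCFSkp2-Nedd8OG | compound = one concentration, 12.5 µM, 0.25% DMSO | times = 90 min reaction at room temperature | signal = FP | read-out basis = % inhibition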
TPT1 inhibitor – blocks Candida albicans tRNA 2'-phosphotransferase | recombinant caTPT1, FP RNA substrate dephosphorylation | inhibition, % at 5 µM | actives 0.81% (n = 300,000);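 active = inhibition above the mean of all tested compounds plus 3 SD, set per screening campaign, cut at about 24% in these data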;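 also: plate controls were DMSO alone for no effect and ferristatin control at 100 nM for full effect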
Rpn11 block – inhibitors of human proteasome Rpn11; actives 0.59% (n = 360,000); human 26S proteasome, Ub4-pepOG fluorescence polarization; 20S core pre-blocked with epoxomicin; O00487; calls only at 20 µM; AID 588493;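 active = inhibition at 20 µM, scaled to each plate's controls, above about 33%, limit read from the data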
SENP1 inh – inhibitors of human SENP1 SUMO protease catalytic domain; actives 0.21% (n = 360,000); recombinant SENP1 catalytic domain, CyPet-SUMO1-YPet FRET cleavage; Q9P0U3; inhibition, % at 10 µM; AID 624204;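 active = inhibition at least 30% at 10 µM, raw YFP signal under a set limit, fluorescence ratio 0.5 to 1.5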;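 also: 0% = enzyme with DMSO and 100% = no enzyme wells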
Target sequence (Q9P0U3 419-644 limits assumed): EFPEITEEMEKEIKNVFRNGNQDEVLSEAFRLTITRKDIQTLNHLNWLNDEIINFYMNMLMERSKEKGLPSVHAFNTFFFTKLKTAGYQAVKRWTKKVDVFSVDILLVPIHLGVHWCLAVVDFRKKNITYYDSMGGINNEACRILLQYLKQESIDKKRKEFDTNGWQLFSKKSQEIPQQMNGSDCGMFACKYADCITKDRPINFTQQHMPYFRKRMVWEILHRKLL
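Test system: recombinant human SENP1 catalytic domain, His6-tagged / Medium: pH 8 Tris buffer with EDTA, NaCl, BME, BSA, NP40, catalase / Also added: SUMO1 FRET substrate flanked by Cypet and Ypet, 25 nM / Times: 50 min reaction at room temperature / Signal: FRET, CFP and YFP emission / Control set: no-enzyme low control and enzyme-plus-DMSO high control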
HNF4A DNA FP – change in binding of human HNF4 alpha to DNA; P41235; HNF4a-FITC DNA binding, fluorescence polarization, 1 h; activity change, % at 10 µM; actives 0.3% (n = 360,000); in the data active = activity change above about 30%, passing the limit was not always enough
SUMO HTRF inh – inhibitors of human SUMOylation (UBC9); actives 0.36% (n = 290,000); inhibition, % at 35 µM; P63279; AID 2006; HTRF SUMOylation assay, SAE1/SAE2 + UBC9, in vitro; in the data active = inhibition above about 50%, passing the limit was not always enough
caTPT1 confirm – confirmation of Candida albicans TPT1 inhibitors; shares compounds with TPT1 inhibitor; recombinant caTPT1, fluorescence polarization, RNase T1 coupled; inhibition, % at 5 µM; actives 74% (n = 2,400);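 active = inhibition above the primary screen limit, the mean inhibition of all tested compounds plus 3 SD, cut at about 25% in these data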
RNase T1 inh – blocks Aspergillus oryzae RNase T1, a TPT1 counter-screen; shares compounds with TPT1 inhibitor; RNase T1 cleavage, fluorescence polarization, 1536-well; inhibition, % at 5 µM; actives 83% (n = 2,400); AID 2153;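 active = inhibition above the solvent-only control well mean plus 3 SD, limit set per screening run, cut at about 23% in these data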;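 also: plate controls were DMSO wells with enzyme for no effect and wells without RNase T1 for full effect; inhibitors block cleavage so intact labeled substrate keeps polarization high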
* hit, by the source's call; i = inactive; / = no result given; + = active, no number. Hits are enriched below; roughly 1.8% of the tested compounds scored in any of these assays.

SMILES	CSN inh	TPT1 inhibitor	Rpn11 block	SENP1 inh	HNF4A DNA FP	SUMO HTRF inh	caTPT1 confirm	RNase T1 inh
COc1ccc(NC(=S)N2CCCC2)cc1OC	4	3	i	1	0	12	/	/
Cc1cc(=O)oc(C)c1C(=O)Nc1ccc2ncccc2c1	-1	25*	i	-18	-42	24	35*	45*
N#C/C(=C\c1ccc(O)c(O)c1)C(=O)c1ccc(O)c(O)c1	167	27*	/	3	-7	/	69*	74*
CCn1c(N)nc2c1c(=O)n(C)c(=O)n2C	2	0	i	-1	-1	-16	/	/
CCCNC(=O)c1cc(C2CCCCN2C(=O)c2ccc(C(C)C)cc2)on1 (stereo not given)	2	/	i	0	2	/	/	/
O=C(O)c1ccc(Nc2ccc([N+](=O)[O-])c3nonc23)cc1	4	/	i	11	5	-11	/	/
O=C(Cc1ccccc1)Nc1cccc(-c2nc3ncccc3o2)c1	1	-5	i	0	-2	11	/	/
CC(=O)NC1=NC(=O)/C(=C/c2cc(C)n(-c3ccc(NC(C)=O)cc3)c2C)S1	30	68*	/	-32	82*	5	102*	109*
Cn1cc(/C=C2\SC(=S)N(NC(=O)c3ccccc3Cl)C2=O)c2ccccc21	25	76*	i	-27	82	-1	176*	162*
CC(=O)NC(Cc1cccc(F)c1)C(=O)NC1CCN(C(=O)Nc2ccc(C)cc2)CC1 (stereo not given)	2	24*	i	-1	2	6	8	12
N#CC1(C#N)CC(C=O)=C(N)C1(C#N)CC(=O)c1ccc(F)cc1 (stereo not given)	20	57*	i	-23	2	33	32*	42*
CCN1CCc2c(sc(NC(=S)NC(=O)c3ccc(Cl)cc3)c2C(N)=O)C1	28	27*	/	-36	76	-208	30*	36*
O=C(NCc1ccccc1Cl)c1ccc2nc([C@H]3C[C@H](O)[C@@H](CO)O3)[nH]c2c1	5	/	i	0	-3	/	/	/
CCOn1c(=O)c[n+]([O-])c2ccccc21	13	9	i	-1	3	15	/	/
COc1ccccc1N1C(=O)C2C(C(=O)c3ccccc3)=NN(c3ccc(Br)cc3)C2C1=O (stereo not given)	24	35*	i	-34	32	36	27*	41*
COCCNC(=S)N/N=C/c1c2ccccc2cc2ccccc12	0	40*	i	-28	6	-14	51*	61*
COc1ccc2c(Cl)c(C(=O)N/N=C3\CCCC(=O)C3)sc2c1	56	97*	/	-35	165	-4	121*	115*
Cn1cnc([N+](=O)[O-])c1S(=O)(=O)Oc1ccc(Cl)cc1	-1	/	i	1	2	/	/	/
CC1CCCN(C(=O)CN2C(=O)CSc3ccc(S(=O)(=O)N4CCOCC4)cc32)C1 (stereo not given)	-1	-2	i	2	-2	/	/	/
Cc1ccc(NC(=O)CN2C(=O)N/C(=C\c3cccn3-c3cccc(C(=O)O)c3)C2=O)cc1	27	/	i	-9	-45	4	/	/
CN(C)c1ccc(/C=c2\sc3n(c2=O)CCCN=3)cc1	25	103*	/	-18	26	-10	42*	59*
COc1ccc(C(=O)Cn2nc(CNc3ccc(Br)cc3)[n+]3c2CCCCC3)cc1	5	3	i	1	2	11	/	/
COc1ccc(CCC(C)NCC(C)c2ccccc2)cc1 (stereo not given)	0	1	i	2	1	4	/	/
Nc1c(C(=O)c2ccccc2)sc2nsc(SCCN3CCOCC3)c12	13	58*	/	-37	34	0	63*	72*
COc1cc(OC)c(CN2CCc3c([nH]c4ccccc34)C2)cc1Br	43*	48*	/	-9	52*	-14	6	7
SMILES	CSN inh	TPT1 inhibitor	Rpn11 block	SENP1 inh	HNF4A DNA FP	SUMO HTRF inh	caTPT1 confirm	RNase T1 inh
Cc1ccc(-c2nc3sc(C#N)c(N)n3c(=O)c2C#N)cc1	29	24*	/	-15	30	31	35*	48*
CC(C)C(=O)Nc1nc(-c2ccc([N+](=O)[O-])cc2)cs1	1	1	i	2	1	8	/	/
CCc1ccc(-c2cc(C(=O)Nc3c(C)n(C)n(-c4ccccc4)c3=O)c3ccccc3n2)s1	7	25*	i	5	19	14	33*	43*
CC(C)c1cc(=O)oc2c3c4c(cc12)CCCN4CCC3	2	29*	i	-18	13	32	32*	41*
CCn1c2ccccc2c2cc(N)ccc21	36*	26*	/	-23	36	28	28*	40*
Cc1ccc(-n2cc(C(=O)c3cc(Cl)ccc3O)cc(C#N)c2=O)cc1	-10	13	i	18	7	0	/	/
O=C1NC(=S)SC1=Cc1cccs1	0	/	i	-2	8	/	/	/
CCOCCCNc1nc2c(C)cccn2c(=O)c1/C=C1\SC(=S)N(C(C)CC)C1=O (stereo not given)	-78	135*	/	49	8	19	157*	145*
O=C(CCN1CCC(c2cccs2)=N1)c1cccs1	3	28*	i	-34	4	19	5	10
CCCC1=[N+](CC(=O)c2ccc(C)cc2)CCn2cccc21	-6	62*	i	6	2	25	10	11
Cc1cc2occ(CC(=O)NC3(C)CCS(=O)(=O)C3)c2cc1C (stereo not given)	3	0	i	0	2	2	/	/
CC1CC(C)CN(S(=O)(=O)c2ccc3c(c2)C(C)(C)C(=O)N3C)C1 (stereo not given)	0	-5	i	1	0	/	/	/
Cc1ccc(N/C=C2/Sc3ccccc3NC2=O)cc1	15	28*	/	7	32	4	47*	53*
CC(C)(C)n1nc2c(c1NC(=O)COc1ccc3ccccc3c1)CS(=O)C2 (stereo not given)	3	-4	i	2	-1	8	/	/
CC(=O)Nc1ccc(C(=O)CS(=O)(=O)c2ccc(C)cc2)cc1	0	-1	i	0	0	-4	/	/
NC(=S)N/N=C1\CC(n2nnnc2-c2ccccc2Cl)C2COC1O2 (stereo not given)	2	-3	i	-1	0	-9	/	/

Assay outcomes as filed in PubChem BioAssay.
